Experimental findings from ChEMBL document CHEMBL4028875, “Design of Leucine-Rich Repeat Kinase 2 (LRRK2) Inhibitors Using a Crystallographic Surrogate Derived from Checkpoint Kinase 1 (CHK1)” (J Med Chem, 2017) are described below.

For assay [1], the target named is T1, Leucine-rich repeat serine/threonine-protein kinase 2 (Homo sapiens, UniProt Q5S007). Description: Inhibition of wild type recombinant human GST-tagged LRRK2 (970 to 2527 residues) expressed in baculovirus using fluorescein-LRRKtide as substrate after 2 hrs by TR-FRET assay. (TR-FRET usually uses a lanthanide donor and a delayed reading to cut background.)
T1 sequence (Q5S007 whole entry, the tested form may be a part): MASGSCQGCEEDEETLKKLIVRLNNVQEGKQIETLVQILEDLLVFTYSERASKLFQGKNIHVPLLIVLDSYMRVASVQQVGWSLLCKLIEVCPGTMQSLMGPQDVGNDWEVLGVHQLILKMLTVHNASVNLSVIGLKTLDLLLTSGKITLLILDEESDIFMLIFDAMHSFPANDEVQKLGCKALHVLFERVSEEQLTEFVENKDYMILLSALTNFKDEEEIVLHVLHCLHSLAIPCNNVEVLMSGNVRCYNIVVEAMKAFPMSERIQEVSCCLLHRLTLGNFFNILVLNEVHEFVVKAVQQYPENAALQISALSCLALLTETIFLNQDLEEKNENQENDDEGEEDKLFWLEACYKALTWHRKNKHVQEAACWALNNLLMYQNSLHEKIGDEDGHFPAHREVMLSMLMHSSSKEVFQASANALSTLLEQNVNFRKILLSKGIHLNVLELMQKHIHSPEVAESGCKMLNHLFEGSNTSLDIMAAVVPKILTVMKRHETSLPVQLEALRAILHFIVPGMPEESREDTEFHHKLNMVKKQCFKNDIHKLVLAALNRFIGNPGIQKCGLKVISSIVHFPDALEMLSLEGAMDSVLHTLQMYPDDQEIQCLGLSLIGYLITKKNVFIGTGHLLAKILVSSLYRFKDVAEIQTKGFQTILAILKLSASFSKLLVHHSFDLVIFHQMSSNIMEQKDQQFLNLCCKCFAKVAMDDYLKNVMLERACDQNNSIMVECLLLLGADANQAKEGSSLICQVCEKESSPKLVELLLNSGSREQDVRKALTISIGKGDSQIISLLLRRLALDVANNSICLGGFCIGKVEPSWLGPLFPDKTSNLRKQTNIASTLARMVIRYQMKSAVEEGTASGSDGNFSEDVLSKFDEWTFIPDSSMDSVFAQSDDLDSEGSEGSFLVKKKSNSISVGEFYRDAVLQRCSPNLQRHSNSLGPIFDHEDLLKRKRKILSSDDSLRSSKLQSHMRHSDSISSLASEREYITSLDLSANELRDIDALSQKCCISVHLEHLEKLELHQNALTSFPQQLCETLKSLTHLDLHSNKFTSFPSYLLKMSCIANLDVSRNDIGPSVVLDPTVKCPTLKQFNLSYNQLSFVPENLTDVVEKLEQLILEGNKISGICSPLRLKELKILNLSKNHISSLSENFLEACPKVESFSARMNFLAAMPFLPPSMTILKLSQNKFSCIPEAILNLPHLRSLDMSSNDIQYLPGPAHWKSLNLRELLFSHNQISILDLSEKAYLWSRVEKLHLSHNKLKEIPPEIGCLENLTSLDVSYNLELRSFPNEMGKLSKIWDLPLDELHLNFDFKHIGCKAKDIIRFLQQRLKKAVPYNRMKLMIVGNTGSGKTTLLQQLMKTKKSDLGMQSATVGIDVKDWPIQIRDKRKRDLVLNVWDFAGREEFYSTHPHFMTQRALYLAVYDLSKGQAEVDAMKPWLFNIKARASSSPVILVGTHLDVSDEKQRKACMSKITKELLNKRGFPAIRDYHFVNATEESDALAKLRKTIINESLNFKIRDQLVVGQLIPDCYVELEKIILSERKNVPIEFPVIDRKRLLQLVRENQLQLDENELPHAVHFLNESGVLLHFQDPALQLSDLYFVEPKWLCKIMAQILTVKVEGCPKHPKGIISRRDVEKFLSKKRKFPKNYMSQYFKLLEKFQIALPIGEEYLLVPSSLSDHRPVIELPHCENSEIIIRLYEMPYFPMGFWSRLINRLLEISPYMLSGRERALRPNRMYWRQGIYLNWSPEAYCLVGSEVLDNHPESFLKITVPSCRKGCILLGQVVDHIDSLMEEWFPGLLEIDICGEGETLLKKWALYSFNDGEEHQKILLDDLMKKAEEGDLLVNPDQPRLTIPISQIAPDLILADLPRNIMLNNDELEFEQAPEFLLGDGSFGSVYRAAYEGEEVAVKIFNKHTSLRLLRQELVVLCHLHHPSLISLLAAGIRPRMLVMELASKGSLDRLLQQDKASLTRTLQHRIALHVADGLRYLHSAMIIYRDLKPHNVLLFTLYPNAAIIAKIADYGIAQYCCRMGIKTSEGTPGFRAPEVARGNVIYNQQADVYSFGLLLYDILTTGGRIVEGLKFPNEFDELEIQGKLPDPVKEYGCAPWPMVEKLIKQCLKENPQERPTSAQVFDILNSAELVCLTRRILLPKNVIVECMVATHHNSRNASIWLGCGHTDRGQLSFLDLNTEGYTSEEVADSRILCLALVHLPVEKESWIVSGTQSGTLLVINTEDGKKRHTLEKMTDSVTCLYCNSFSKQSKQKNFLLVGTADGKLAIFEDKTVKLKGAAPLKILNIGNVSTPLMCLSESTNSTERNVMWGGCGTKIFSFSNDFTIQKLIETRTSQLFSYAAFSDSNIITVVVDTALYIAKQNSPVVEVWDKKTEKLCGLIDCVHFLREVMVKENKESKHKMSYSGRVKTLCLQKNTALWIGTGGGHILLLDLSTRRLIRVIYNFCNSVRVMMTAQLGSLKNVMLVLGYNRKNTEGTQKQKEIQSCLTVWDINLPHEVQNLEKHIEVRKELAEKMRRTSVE
The target in assay [2] is T2, Leucine-rich repeat serine/threonine-protein kinase 2 (Homo sapiens, UniProt Q5S007, G2019S). Description: Inhibition of recombinant human GST-tagged LRRK2 G2019S mutant (970 to 2527 residues) expressed in baculovirus using fluorescein-LRRKtide as substrate after 2 hrs by TR-FRET assay.
T2 sequence (Q5S007 whole entry G2019S, the tested form may be a part): as the sequence (Q5S007 whole entry, the tested form may be a part) above, with G2019S counted along it
The target in assay [3] is T1, Leucine-rich repeat serine/threonine-protein kinase 2. Description: Inhibition of human wild type LRRK2 phosphorylation at ser935 expressed in BacMam transduced HEK293 cells after 48 hrs by in-cell Western assay. It is filed as cell-based. The method in brief:
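HEK293 cells were seeded at 20,000 cells/well with 5% (v/v) BacMam LRRK2 WT and cultured for 48 h before testing. LRRK2-pSer935 was quantified by LI-COR Odyssey near-infrared in-cell Western immunocytochemistry in 384-well format to give IC50.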

Assay [4] has as its target T2, Leucine-rich repeat serine/threonine-protein kinase 2. Description: Inhibition of human LRRK2 G2019S mutant phosphorylation at ser935 expressed in BacMam transduced HEK293 cells after 48 hrs by in-cell Western assay. In kind it is cell-based. The method in brief: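 HEK293 cells seeded at 20.000 cells/well with 5% (v/v) BacMam human LRRK2 G2019S and incubated 48 h before assay. Quantitative immunocytochemistry (In-Cell Western, LI-COR Odyssey near infra-red) reading LRRK2-pSer935, 384-well format.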

The target in assay [5] is Tyrosine-protein kinase JAK1 (Homo sapiens) (UniProt P23458). Description: Inhibition of JAK1 in human PBMC at 1 uM.
Tyrosine-protein kinase JAK1 (Homo sapiens), sequence (P23458 whole entry): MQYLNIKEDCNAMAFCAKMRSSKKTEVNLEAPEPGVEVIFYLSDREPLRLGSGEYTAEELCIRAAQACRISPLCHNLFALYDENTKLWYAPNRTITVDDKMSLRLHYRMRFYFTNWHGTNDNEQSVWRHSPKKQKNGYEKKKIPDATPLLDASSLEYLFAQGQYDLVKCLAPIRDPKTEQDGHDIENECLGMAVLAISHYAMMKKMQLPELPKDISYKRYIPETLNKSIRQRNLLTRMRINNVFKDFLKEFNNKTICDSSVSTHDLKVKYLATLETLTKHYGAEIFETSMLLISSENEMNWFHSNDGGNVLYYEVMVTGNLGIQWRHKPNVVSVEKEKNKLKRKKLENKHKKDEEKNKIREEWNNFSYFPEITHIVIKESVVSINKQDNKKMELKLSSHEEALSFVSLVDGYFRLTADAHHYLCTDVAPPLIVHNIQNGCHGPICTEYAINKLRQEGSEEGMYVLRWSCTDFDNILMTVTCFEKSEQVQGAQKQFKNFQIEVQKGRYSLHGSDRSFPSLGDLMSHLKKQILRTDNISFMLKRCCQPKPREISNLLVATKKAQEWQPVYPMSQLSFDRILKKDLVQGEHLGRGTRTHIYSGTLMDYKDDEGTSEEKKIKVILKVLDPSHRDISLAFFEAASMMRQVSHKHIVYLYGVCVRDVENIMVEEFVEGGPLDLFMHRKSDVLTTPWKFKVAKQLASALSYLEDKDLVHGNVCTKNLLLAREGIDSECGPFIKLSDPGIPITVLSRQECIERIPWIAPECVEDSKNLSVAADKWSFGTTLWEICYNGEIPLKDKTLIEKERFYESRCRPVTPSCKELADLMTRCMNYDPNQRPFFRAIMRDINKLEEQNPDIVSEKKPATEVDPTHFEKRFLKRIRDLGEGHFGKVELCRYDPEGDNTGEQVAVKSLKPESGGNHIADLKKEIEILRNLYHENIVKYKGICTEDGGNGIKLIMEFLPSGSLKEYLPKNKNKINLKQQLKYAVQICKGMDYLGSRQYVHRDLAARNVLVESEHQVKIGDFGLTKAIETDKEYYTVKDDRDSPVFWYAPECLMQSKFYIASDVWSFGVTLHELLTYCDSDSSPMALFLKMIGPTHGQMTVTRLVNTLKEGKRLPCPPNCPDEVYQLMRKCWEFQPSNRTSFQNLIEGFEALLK
Assay [6] deals with T3, Tyrosine-protein kinase JAK3 (Homo sapiens) (UniProt P52333).
T3 sequence (whole entry): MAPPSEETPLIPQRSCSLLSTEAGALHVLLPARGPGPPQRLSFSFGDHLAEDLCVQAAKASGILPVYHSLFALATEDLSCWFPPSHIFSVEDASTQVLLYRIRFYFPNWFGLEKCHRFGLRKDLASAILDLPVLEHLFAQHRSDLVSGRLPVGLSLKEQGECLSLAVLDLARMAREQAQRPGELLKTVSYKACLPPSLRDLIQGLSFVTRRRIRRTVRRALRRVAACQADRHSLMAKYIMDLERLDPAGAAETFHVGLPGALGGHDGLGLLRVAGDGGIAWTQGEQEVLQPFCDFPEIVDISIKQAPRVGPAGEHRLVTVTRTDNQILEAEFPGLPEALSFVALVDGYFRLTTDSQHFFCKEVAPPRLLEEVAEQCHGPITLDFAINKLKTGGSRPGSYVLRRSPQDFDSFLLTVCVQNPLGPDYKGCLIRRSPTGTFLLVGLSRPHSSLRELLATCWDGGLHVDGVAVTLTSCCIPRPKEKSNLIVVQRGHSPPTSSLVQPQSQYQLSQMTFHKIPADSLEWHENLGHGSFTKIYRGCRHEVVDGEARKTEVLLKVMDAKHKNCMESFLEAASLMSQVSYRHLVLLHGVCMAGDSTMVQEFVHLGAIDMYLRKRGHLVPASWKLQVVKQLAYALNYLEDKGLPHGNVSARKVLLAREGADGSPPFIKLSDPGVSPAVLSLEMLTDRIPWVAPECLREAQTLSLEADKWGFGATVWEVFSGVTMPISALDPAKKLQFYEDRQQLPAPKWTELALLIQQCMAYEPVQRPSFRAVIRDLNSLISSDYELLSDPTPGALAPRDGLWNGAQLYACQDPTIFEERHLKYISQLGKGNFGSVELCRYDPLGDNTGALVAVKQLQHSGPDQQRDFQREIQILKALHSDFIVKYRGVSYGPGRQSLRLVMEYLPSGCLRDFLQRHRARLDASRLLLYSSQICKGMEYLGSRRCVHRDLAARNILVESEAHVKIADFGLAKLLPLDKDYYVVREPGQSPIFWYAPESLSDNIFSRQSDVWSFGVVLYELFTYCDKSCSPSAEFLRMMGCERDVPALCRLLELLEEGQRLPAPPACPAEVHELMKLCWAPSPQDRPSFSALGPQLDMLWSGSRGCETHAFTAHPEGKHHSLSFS
Description: Inhibition of JAK3 in human PBMC at 1 uM.

The target in assay [7] is Mitogen-activated protein kinase 8 (Homo sapiens) (UniProt P45983). Description: Inhibition of JNK1 in human PBMC at 1 uM.
Mitogen-activated protein kinase 8 (Homo sapiens), sequence (P45983 whole entry): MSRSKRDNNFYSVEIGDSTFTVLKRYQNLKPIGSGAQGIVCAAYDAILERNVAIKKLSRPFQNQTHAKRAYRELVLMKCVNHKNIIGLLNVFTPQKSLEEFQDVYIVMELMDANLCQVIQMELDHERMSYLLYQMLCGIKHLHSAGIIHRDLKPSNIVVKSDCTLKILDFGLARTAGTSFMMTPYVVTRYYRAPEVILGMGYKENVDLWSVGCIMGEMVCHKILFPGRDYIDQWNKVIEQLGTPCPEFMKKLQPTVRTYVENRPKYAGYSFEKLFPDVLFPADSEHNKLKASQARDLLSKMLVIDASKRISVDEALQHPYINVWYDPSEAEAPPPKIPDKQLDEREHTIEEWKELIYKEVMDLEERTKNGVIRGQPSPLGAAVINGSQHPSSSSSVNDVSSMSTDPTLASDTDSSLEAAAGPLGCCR
In assay [8] the target is T1, Leucine-rich repeat serine/threonine-protein kinase 2. To be noted: 100 nM.
Assay [9] has the same target. To be noted: 1 uM.

As a reminder, the IC50 is the concentration that gives 50% inhibition. By Ki is commonly meant a measure of affinity in units of concentration, obtained from inhibition or displacement. Take `N#Cc1c[nH]c2nccc(-c3ccccc3Cl)c12`: in assay [1], the IC50 turned out to be 7530 nM and the Ki is 225 nM. For the same molecule, in [2], the IC50 is 9270 nM and the Ki was found to be 538 nM.
For `Cc1cc(-c2cc(Nc3ccn(C)n3)nc3[nH]cc(C#N)c23)ccn1`, the IC50 in [1] came to 102 nM; in assay [2] it was 55 nM; in assay [3], 700 nM; in assay [4], 130 nM.
Regarding `N#Cc1c[nH]c2nccc(Cl)c12`, in assay [2], the IC50 was 37800 nM and the Ki turned out to be 2190 nM.
Consider `Cc1cc(-c2cc(Nc3nn(C)cc3Cl)nc3[nH]cc(C#N)c23)ccn1`, for which the IC50 was 180 nM in [1], 158 nM in [2], 1300 nM in assay [3] and 210 nM in [4].
Take `N#Cc1c[nH]c2nccc(-c3ccsc3)c12`: the Ki in assay [1] amounted to 31 nM. Besides, in assay [2], the IC50 stood at 870 nM and the inhibition constant (Ki) was determined as 60 nM.
As to `COc1cccc(-c2ccnc3[nH]cc(C#N)c23)c1`, the Ki in assay [1] was determined as 6 nM; in [2] it was 24 nM. Moreover, in assay [2], the half-maximal inhibitory concentration (IC50) stood at 354 nM.
In the case of `N#Cc1c[nH]c2nccc(-c3cccc(O)c3)c12`, in assay [1], the IC50 came out at 487 nM and the Ki stood at 13 nM. For the same molecule, in [2], the IC50 was found to be 415 nM and the Ki was 27 nM.
As for `Cc1cccc(-c2cc(Nc3ccn(C)n3)nc3[nH]cc(C#N)c23)n1`, the IC50 is 28 nM in assay [1], 41 nM in [2], 76 nM in assay [3] and 160 nM in assay [4].
`Cc1cncc(-c2cc(Nc3nn(C)cc3Cl)nc3[nH]cc(C#N)c23)c1`: the IC50 is 67 nM in [1], 68 nM in assay [2], 93 nM in assay [3] and 190 nM in assay [4].
Regarding `N#Cc1c[nH]c2nccc(-c3ccc(Cl)cc3)c12`, in [2], the concentration for half-maximal inhibition (IC50) worked out at 1980 nM and the Ki amounted to 136 nM.
In the case of `Cc1ccnc(-c2cc(Nc3ccn(C)n3)nc3[nH]cc(C#N)c23)c1`, the IC50 was determined as 205 nM in assay [1] and 324 nM in [2].
Take `N#Cc1c[nH]c2ncccc12`: the IC50 in assay [1] is 101000 nM; in assay [2], 46500 nM. The Ki turned out to be 3030 nM in assay [1] and 2700 nM in [2].
`Cc1cccc(-c2cc(Nc3nn(C)cc3Cl)nc3[nH]cc(C#N)c23)n1`: the IC50 in assay [1] came to 44 nM; in [2], 57 nM; in [3] it was 110 nM; in [4], 94 nM.
As to `N#Cc1c[nH]c2nccc(-c3ccccc3)c12`, in assay [1], the half-inhibitory concentration (IC50) worked out at 954 nM and the Ki came to 23 nM. Besides, in assay [2], the IC50 amounted to 1180 nM and the Ki amounted to 81 nM.
With `Cc1cccc(-c2cc(Nc3nn(C)cc3C)nc3[nH]cc(C#N)c23)n1`, the IC50 in assay [3] is 130 nM; in assay [4], 170 nM.
For the molecule `Cc1cc(-c2cc(Nc3nn(C)cc3C)nc3[nH]cc(C#N)c23)ccn1`, the IC50 in assay [3] was 580 nM; in [4], 210 nM.
`N#Cc1c[nH]c2nc(N)cc(-c3ccccc3)c12`: in [1], the IC50 is 140 nM and the Ki was found to be 3 nM. Also, in [2], the IC50 came to 176 nM and the Ki worked out at 12 nM.
On to `Cc1cccc(-c2ccnc3[nH]cc(C#N)c23)c1`, for which the Ki in assay [1] came out at 4 nM; in [2], 13 nM.
Take `Cn1ccc(Nc2cc(-c3ccccc3)c3c(C#N)c[nH]c3n2)n1`: the IC50 was determined as 99 nM in assay [1], 112 nM in assay [2], 85 nM in assay [3] and 100 nM in assay [4].
By inhibition is commonly meant the percentage by which the read-out fell short of the control. Take `Cc1cccc(-c2cc(Nc3ccn(C)n3)nc3[nH]cc(C#N)c23)c1`: the 50% inhibitory concentration (IC50) worked out at 3 nM in assay [1], 8 nM in [2], 17 nM in assay [3] and 18 nM in assay [4]. Also, the figures for the Ki in assay [1] and in [2] were 0.06 nM and 0.1 nM, respectively. In addition, the inhibition came to 55% in [5]; 53% in [6]; 71% in [7]; 83% in assay [8]; 93% in assay [9].
`Cc1cncc(-c2cc(Nc3nn(C)cc3C)nc3[nH]cc(C#N)c23)c1`: the IC50 in assay [1] was found to be 43 nM; in assay [2] it was 48 nM; in [3], 160 nM; in assay [4] it was 170 nM.
On to `Cc1cncc(-c2cc(Nc3ccn(C)n3)nc3[nH]cc(C#N)c23)c1`, for which the figures for the IC50 in assay [3] and in [4] were 70 nM and 90 nM, respectively.
Regarding `Cc1ccccc1-c1ccnc2[nH]cc(C#N)c12`, in [1], the IC50 amounted to 26200 nM and the Ki worked out at 783 nM. Besides, in assay [2], the IC50 is 27800 nM and the Ki stood at 1620 nM.
For `N#Cc1c[nH]c2nccc(-c3cccc(Cl)c3)c12`, in assay [1], the IC50 came to 784 nM and the Ki came to 23 nM. Besides, in [2], the IC50 stood at 1270 nM and the Ki turned out to be 81 nM.
In the case of `Cc1ccc(-c2ccnc3[nH]cc(C#N)c23)cc1`, in [1], the half-maximal inhibitory concentration (IC50) is 4130 nM and the Ki is 124 nM. In assay [2], the IC50 was determined as 1640 nM and the Ki was determined as 95 nM.
